≈ marks a conversion by molar mass, not a printed value.
Experiments:
Settings in all cases: read-out: ED50 (the source's name)
[1] = test system: KB; test: Cytotoxicity against human KB cells by SRB assay; format: functional
Summary of the method: (§1)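 Colorimetric cytotoxicity read-out on a panel of cultured mammalian cancer cell lines, run by an earlier published method, with ellipticine as the positive control.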

[2] = Cytotoxicity against human BCA1 cells by SRB assay; format: functional; summary of the method: as §1
[3] = test system: Lu1; test: Cytotoxicity against human Lu1 cells by SRB assay; format: functional; summary of the method: as §1
[4] = test system: Col2; test: Cytotoxicity against human Col2 cells by SRB assay; format: functional; summary of the method: as §1
[5] = test system: P388; test: Cytotoxicity against mouse P388 cells by SRB assay; format: functional; summary of the method: as §1
[6] = Cytotoxicity against rat ASK cells by SRB assay

SMILES	EC50 [1]	EC50 [2]	EC50 [3]	EC50 [4]	EC50 [5]	EC50 [6]
Cc1c2ccncc2c(C)c2c1[nH]c1ccccc12 [ELLIPTECINE]	0.65 µg/mL (≈ 2.64 µM)	0.65 µg/mL (≈ 2.64 µM)	0.56 µg/mL (≈ 2.27 µM)	0.53 µg/mL (≈ 2.15 µM)	0.52 µg/mL (≈ 2.11 µM)	0.6 µg/mL (≈ 2.44 µM)
O=C(/C=C/c1ccccc1)O[C@H](c1ccccc1)[C@H]1O[C@@H]2CC(=O)O[C@@H]2[C@H]1O [(+)-CRASSALACTONE C]	> 5 µg/mL	> 5 µg/mL	> 5 µg/mL	> 5 µg/mL	> 5 µg/mL	> 5 µg/mL
O=C1C=C[C@]2(C[C@H](O)[C@@H](c3ccccc3)O2)O1	3.3 µg/mL (≈ 14.2 µM)	3.2 µg/mL (≈ 13.8 µM)	> 5 µg/mL	4 µg/mL (≈ 17.2 µM)	1.1 µg/mL (≈ 4.74 µM)	3.1 µg/mL (≈ 13.3 µM)
COc1c(O)cc2c3c(cc4ccccc4c13)NC2=O [ARISTOLACTAM AII]	> 5 µg/mL	> 5 µg/mL	> 5 µg/mL	> 5 µg/mL	2.7 µg/mL (≈ 10.2 µM)	> 5 µg/mL
O=C(/C=C/c1ccccc1)O[C@@H]1[C@H]([C@@H](O)c2ccccc2)O[C@H]2CC(=O)O[C@@H]12 [(+)-CRASSALACTONE B]	> 5 µg/mL	> 5 µg/mL	> 5 µg/mL	> 5 µg/mL	3.8 µg/mL (≈ 9.99 µM)	> 5 µg/mL
O=C1C=C[C@H](OC(=O)/C=C/c2ccccc2)[C@H]([C@H](O)[C@H](O)c2ccccc2)O1	1.7 µg/mL (≈ 4.47 µM)	0.92 µg/mL (≈ 2.42 µM)	1.9 µg/mL (≈ 4.99 µM)	1.9 µg/mL (≈ 4.99 µM)	0.18 µg/mL (≈ 0.473 µM)	1.6 µg/mL (≈ 4.21 µM)
O=C1C=C[C@H](OC(=O)/C=C/c2ccccc2)[C@H]([C@H](OC(=O)/C=C/c2ccccc2)[C@H](OC(=O)/C=C/c2ccccc2)c2ccccc2)O1	> 5 µg/mL	> 5 µg/mL	> 5 µg/mL	> 5 µg/mL	3.1 µg/mL (≈ 4.84 µM)	> 5 µg/mL

Source: ChEMBL document CHEMBL1158128, “Cytotoxic styryl-lactones from the leaves and twigs of Polyalthia crassa” (2006)
